Measurements published in ChEMBL document CHEMBL2440065, “Identification of a novel benzoxazolone derivative as a selective, orally active 18 kDa translocator protein (TSPO) ligand” (J Med Chem, 2013).
In brackets after ≈: the same amount, converted by molar mass.

Tests used:
[1] = Solubility of the compound at pH 2.5 by HPLC analysis; assay type: physicochemical; conditions: buffer
Procedure, shortened: (§1)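 Compound (1 mg) shaken in 0.4 mL buffered solution at pH 7.4 or pH 2.5, then centrifuged; dissolved compound in the supernatant quantified by HPLC.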

[2] = Solubility of the compound at pH 7.4 by HPLC analysis; assay type: physicochemical; conditions: buffer; procedure, shortened: as §1
CYP2C19 = CYP2C19 (Homo sapiens, UniProt P33261); experiment: Inhibition of CYP2C19 (unknown origin) at 1 uM; assay type: ADME
Rattus norvegicus = species on record: Rattus norvegicus; experiment: Displacement of [3H]flumazenil from Sprague-Dawley rat cerebral cortex CBR at 10 uM after 1 hr by liquid scintillation counting analysis; assay type: tissue-based
Translocator protein = Translocator protein (Rattus norvegicus, UniProt P16257); experiment: Displacement of [3H]PK11195 from Sprague-Dawley rat kidney TSPO after 1 hr by liquid scintillation counting analysis
[3] = Metabolic stability in rat liver S9 fraction assessed as compound remaining at 1 uM after 30 mins in presence of NADPH; assay type: ADME, subcellular; conditions: read-out: Stability
[4] = Displacement of [3H]batrachotoxin from rat brain sodium channel site 2; assay type: tissue-based

Chain of Translocator protein (P16257 whole entry, looked up): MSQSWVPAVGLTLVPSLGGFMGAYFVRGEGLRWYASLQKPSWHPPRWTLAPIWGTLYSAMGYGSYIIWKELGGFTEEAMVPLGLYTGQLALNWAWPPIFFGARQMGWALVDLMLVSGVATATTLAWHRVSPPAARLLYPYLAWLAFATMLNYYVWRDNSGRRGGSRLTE
Chain of CYP2C19 (P33261 whole entry): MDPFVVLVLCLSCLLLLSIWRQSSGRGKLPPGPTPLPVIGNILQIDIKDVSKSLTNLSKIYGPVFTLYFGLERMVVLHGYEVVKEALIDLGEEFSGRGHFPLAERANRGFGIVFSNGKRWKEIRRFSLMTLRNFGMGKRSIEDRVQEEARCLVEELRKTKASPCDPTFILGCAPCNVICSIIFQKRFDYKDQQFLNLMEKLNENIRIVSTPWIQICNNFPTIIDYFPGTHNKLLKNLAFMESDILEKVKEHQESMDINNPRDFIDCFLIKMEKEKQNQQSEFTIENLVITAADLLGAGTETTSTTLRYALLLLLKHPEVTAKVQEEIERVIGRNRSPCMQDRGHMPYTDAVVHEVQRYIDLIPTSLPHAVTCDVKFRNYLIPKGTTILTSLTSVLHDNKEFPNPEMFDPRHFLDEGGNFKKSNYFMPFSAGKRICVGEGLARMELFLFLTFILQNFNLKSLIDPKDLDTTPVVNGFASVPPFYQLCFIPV

Structure (SMILES)	solubility [1] [µg/mL]	solubility [2] [µg/mL]	inhibition at 1 µM (CYP2C19) [%]	inhibition (Rattus norvegicus) [%]	Ki (Translocator protein) [nM]	remaining at 0.5 h, 1 µM [3] [%]	IC50 [4] [nM]
CN(C(=O)Cn1c(=O)oc2ccc(-c3ccncc3)cc21)c1ccccc1	730 (≈ 2030 µM)	1 (≈ 2.78 µM)					
CCN(C(=O)Cn1c(=O)oc2ccc(-c3ccncc3)cc21)c1ccccc1	860 (≈ 2300 µM)	2 (≈ 5.36 µM)	71	5	3	24	
CN(C(=O)Cn1c(=O)oc2ccc(-c3ccncc3)cc21)c1ccc(C(F)(F)F)cc1	> 1000	3 (≈ 7.02 µM)	73	0	6.6	35	
CN(C(=O)Cn1c(=O)oc2ccc(-c3ccc(OC(F)(F)F)cc3)cc21)c1ccccc1	< 1	< 1					
CN(C(=O)Cn1c(=O)oc2ccc(-c3ccccc3)cc21)c1ccccn1	3 (≈ 8.35 µM)	1 (≈ 2.78 µM)					
CN(C(=O)Cn1c(=O)oc2ccc(-c3cccnc3)cc21)c1ccc(OC(F)(F)F)cc1				0	26		> 1000
CN(C(=O)Cn1c(=O)oc2ccc(-c3ccccc3)cc21)c1ccccc1	1 (≈ 2.79 µM)						
COc1ccc(N(C)C(=O)Cn2c(=O)oc3ccc(-c4ccncc4)cc32)cc1	130 (≈ 334 µM)	< 1		2	17	47	
CN(C(=O)Cn1c(=O)oc2ccc(-c3cccnc3)cc21)c1ccccc1		5 (≈ 13.9 µM)					
